Calls of active or inactive are those of the source. The calls are words filed in the database; no cut-off is given here.
Columns and labels:
[1] = target: T1, Nicotinamide phosphoribosyltransferase (Homo sapiens, UniProt P43490); experiment: Inhibition of Nampt activity in H2O2-induced DNA damage in human MCF10A cells stably transfected with PIK3CA (H1047R) assessed as loss of PARP activity; assay type: cell-based; conditions: MCF-10A
Target sequence in this assay (P43490 whole entry, looked up): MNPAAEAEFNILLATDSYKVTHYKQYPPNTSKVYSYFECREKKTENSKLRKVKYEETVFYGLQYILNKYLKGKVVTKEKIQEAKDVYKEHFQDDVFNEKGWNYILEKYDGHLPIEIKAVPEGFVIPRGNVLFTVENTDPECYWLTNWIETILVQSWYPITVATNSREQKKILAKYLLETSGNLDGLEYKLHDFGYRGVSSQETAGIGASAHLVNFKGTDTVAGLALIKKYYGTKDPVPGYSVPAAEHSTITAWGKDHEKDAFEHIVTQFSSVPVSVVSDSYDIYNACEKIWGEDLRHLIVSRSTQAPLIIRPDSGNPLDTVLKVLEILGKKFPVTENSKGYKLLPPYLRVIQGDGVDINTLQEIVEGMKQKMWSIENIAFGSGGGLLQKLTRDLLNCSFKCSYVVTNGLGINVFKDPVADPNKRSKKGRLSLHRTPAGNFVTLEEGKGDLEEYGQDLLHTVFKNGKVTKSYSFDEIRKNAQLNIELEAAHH

[2] = system: HCT-116; experiment: Cytotoxicity against human HCT116 cells after 72 hrs; assay type: functional
Outline: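 HCT116 colon carcinoma cells treated with compound for 72 h; viability read out as cellular ATP levels.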

[3] = target: T1, Nicotinamide phosphoribosyltransferase; experiment: Inhibition of nicotinamide phosphoribosyltransferase-catalyzed conversion of nicotinamide to nicotinamide mononucleotide
Outline: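 Coupled-enzyme format: Nampt turnover of nicotinamide to NMN monitored through a downstream coupled reaction; IC50 determined.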
Target sequence in this assay (P43490 whole entry): as the sequence (P43490 whole entry, looked up) above

[4] = system: WIL2; experiment: Cytotoxicity against human W1L2 cells; assay type: functional, cell-based
[5] = system: HCT-116; experiment: Cytotoxicity against human HCT116 cells after 72 hrs in presence of 10 uM exogenous nicotinic acid; assay type: functional, cell-based; conditions: HCT-116, 72 h
Outline: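 HCT116 colon carcinoma cells treated for 72 h with compound plus 10 μM exogenous nicotinic acid to test whether killing depends on Nampt; viability read out as cellular ATP levels.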

[6] = target: T1, Nicotinamide phosphoribosyltransferase; experiment: Inhibition of nicotinamide phosphoribosyltransferase-catalyzed conversion of nicotinamide to nicotinamide mononucleotide at 10 uM
Target sequence in this assay (P43490 whole entry, looked up): as above

[7] = target: Thymidylate synthase (Homo sapiens, UniProt P04818); experiment: Inhibition of thymidylate synthase
Sequence of Thymidylate synthase (P04818 whole entry): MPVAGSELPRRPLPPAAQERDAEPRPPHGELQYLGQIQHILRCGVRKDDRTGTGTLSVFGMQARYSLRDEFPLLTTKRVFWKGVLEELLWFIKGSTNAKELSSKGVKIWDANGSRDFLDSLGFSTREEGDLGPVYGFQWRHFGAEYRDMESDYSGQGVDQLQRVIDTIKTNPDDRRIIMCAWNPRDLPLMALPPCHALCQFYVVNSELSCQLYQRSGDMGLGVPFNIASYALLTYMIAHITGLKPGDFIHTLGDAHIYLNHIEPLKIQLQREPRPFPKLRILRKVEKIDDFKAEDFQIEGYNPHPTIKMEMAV

[8] = target: T1, Nicotinamide phosphoribosyltransferase; experiment: Inhibition of nicotinamide phosphoribosyltransferase-catalyzed conversion of nicotinamide to nicotinamide mononucleotide relative to untreated enzyme; conditions: concentration not given here
Target sequence in this assay (P43490 whole entry, looked up): as the sequence (P43490 whole entry, looked up) above

[9] = target: T1, Nicotinamide phosphoribosyltransferase; experiment: Inhibition of nicotinamide phosphoribosyltransferase-mediated decrease in cellular NAD level
Target sequence in this assay (P43490 whole entry): as the sequence (P43490 whole entry, looked up) above

| IC50 [3] | Compound | inhibitory concentration [1] | Activity [2] | other results |
| --- | --- | --- | --- | --- |
| 13 nM | Cn1cnc2cc(Cl)c(CN(CC3CC3)c3ccc(C(=O)NCc4cccnc4)cc3)cc2c1=O | 0.012 µM | 0.11 µM | – |
| 0.3 nM | C#CCN(Cc1cc2c(=O)n(C)c(CN3CCN(CCCN)CC3)nc2cc1Cl)c1ccc(C(=O)NCc2cccnc2)cc1 | 0.0018 µM | 0.018 µM | – |
| – | C#CCN(Cc1cc2c(O)nc(C)nc2cc1Br)c1ccc(C(=O)NCc2cccnc2)cc1 | – | – | EC50 [4]: 2.8 nM |
| 1200 nM | Cc1c(Sc2ccc(C(=O)NCc3cccnc3)cc2)[nH]c2nc(N)nc(N)c12 | – | – | – |
| 56 nM | Cn1cnc2cc(Cl)c(CN(CC(N)=O)c3ccc(C(=O)NCc4cccnc4)cc3)cc2c1=O | > 1 µM | >10 µM | EC50 [5]: > 10000 nM |
| > 10000 nM | Cc1nc2ccc(CN(C(=O)C3CC3)c3ccc(C(=O)NCc4cccnc4)cc3)cc2c(=O)n1C | 2.6 µM | >10 µM | – |
| 1.9 nM | CC(C)=CCN(Cc1ccccc1Cl)c1ccc(C(=O)NCc2cccnc2)cc1 | 0.0032 µM | 0.016 µM | EC50 [5]: > 10000 nM |
| 6.1 nM | CC(C)CCN(Cc1ccccc1Cl)c1ccc(C(=O)NCc2cccnc2)cc1 | 0.0079 µM | 0.39 µM | EC50 [5]: > 10000 nM |
| 11 nM | CC(C)=CCN(Cc1cc2c(=O)n(C)c(C)nc2cc1Cl)c1ccc(C(=O)NCc2cccnc2)cc1 | 0.0018 µM | 0.0095 µM | EC50 [5]: > 10000 nM |
| 31 nM | CC(C)=CCN(Cc1ccc2nc(C)n(C)c(=O)c2c1)c1ccc(C(=O)NCc2nc3ccccc3[nH]2)cc1 | 0.7 µM | 1.4 µM | – |
| 150 nM | C#CCN(Cc1ccc2nc(C)n(C)c(=O)c2c1)c1ccc(C(=O)NCc2ccc(Cl)cc2)cc1 | > 5 µM | >10 µM | – |
| 85 nM | C#CCN(Cc1ccc2nc(C)n(C)c(=O)c2c1)c1ccc(C(=O)NCc2ccc3c(c2)OCO3)cc1 | > 5 µM | >10 µM | – |
| 2.9 nM | C/C=C/CN(Cc1ccc2nc(C)n(C)c(=O)c2c1)c1ccc(C(=O)NCc2cccnc2)cc1 | 0.0016 µM | 0.0044 µM | – |
| 0.79 nM | C#CCN(Cc1cc2c(=O)n(C)c(CO)nc2cc1Cl)c1ccc(C(=O)NCc2cccnc2)cc1 | 0.0001 µM | 0.0016 µM | – |
| 2600 nM | Cc1nc2ccc(CN(CC3CC3)c3ccc(C(=O)NCc4cccnc4)cc3)cc2c(=O)n1C | 0.019 µM | 0.11 µM | – |
| 3.8 nM | Cn1cnc2cc(Cl)c(NCc3ccc(C(=O)NCc4cccnc4)cc3)cc2c1=O | 0.0093 µM | 0.42 µM | – |
| 40 nM | C#CCN(Cc1cc2c(=O)n(C)c(C)nc2cc1Cl)c1ccc(C(=O)NCc2nc3ccccc3[nH]2)cc1 | 3.2 µM | 5.7 µM | – |
| > 10000 nM | C#CCN(Cc1ccc2nc(C)n(C)c(=O)c2c1)c1ccc(C(=O)NCC2CCCNC2)cc1 (centres undefined) | – | – | inhibition [6]: inactive |
| > 10000 nM | CC(C)=CC(=O)N(Cc1ccc2nc(C)n(C)c(=O)c2c1)c1ccc(C(=O)NCc2cccnc2)cc1 | 2.2 µM | >10 µM | – |

| IC50 [3] | Compound | inhibitory concentration [1] | Activity [2] | other results |
| --- | --- | --- | --- | --- |
| 110 nM | O=C(NCc1cccnc1)c1ccc(N(Cc2ccccc2)Cc2ccccc2Cl)cc1 | 0.17 µM | 0.7 µM | – |
| 98 nM | C#CCN(Cc1ccc2nc(C)n(C)c(=O)c2c1)c1ccc(C(=O)NCc2ccc(F)c(F)c2F)cc1 | > 5 µM | >10 µM | – |
| 210 nM | Cc1noc(C)c1CN(Cc1ccc2nc(C)n(C)c(=O)c2c1)c1ccc(C(=O)NCc2cccnc2)cc1 | 0.012 µM | 5.3 µM | – |
| 130 nM | C#CCN(Cc1ccc2nc(C)n(C)c(=O)c2c1)c1ccc(C(=O)NCc2nc3ccccc3[nH]2)cc1 | > 5 µM | 5.4 µM | – |
| – | C#CCN(Cc1cc2c(=O)[nH]c(C)nc2cc1Br)c1ccc(C(=O)NCc2ccncc2)cc1 | – | – | IC50 [7]: 156 nM |
| 1.5 nM | C/C=C/CN(Cc1ccccc1Cl)c1ccc(C(=O)NCc2cccnc2)cc1 | 0.0089 µM | 0.099 µM | – |
| 29 nM | Cc1nc2c(c(=O)[nH]1)CN(C(=O)Nc1ccc(C(=O)NCc3cccnc3)cc1)CC2 | > 5 µM | >10 µM | – |
| 330 nM | CCN(Cc1ccccc1Cl)c1ccc(C(=O)NCc2cccnc2)cc1 | > 5 µM | >10 µM | – |
| 90 nM | Cc1c(Sc2ccc(C(=O)NCCc3cccnc3)cc2)[nH]c2nc(N)nc(N)c12 | – | >10 µM | – |
| 2.6 nM | CC(C)=CCN(Cc1cc2c(=O)n(C)cnc2cc1Cl)c1ccc(C(=O)NCc2cccnc2)cc1 | 0.0005 µM | 0.0073 µM | EC50 [5]: > 10000 nM |
| 34 nM | C#CCN(Cc1ccc2nc(C)n(C)c(=O)c2c1)c1ccc(C(=O)NCc2ccccc2F)cc1 | > 5 µM | 9.7 µM | – |
| 1.2 nM | CC(C)=CCN(Cc1ccc2ncn(C)c(=O)c2c1)c1ccc(C(=O)NCc2cccnc2)cc1 | 0.0004 µM | 0.004 µM | – |
| 420 nM | CC(C)CN(Cc1ccccc1Cl)c1ccc(C(=O)NCc2cccnc2)cc1 | – | – | – |
| 660 nM | CC(C)=CC(=O)N(Cc1cc2c(=O)n(C)cnc2cc1Cl)c1ccc(C(=O)NCc2cccnc2)cc1 | 0.37 µM | 4.1 µM | – |
| > 10000 nM | C#CCN(Cc1coc2nc(N)nc(N)c12)c1ccc(C(=O)NCc2cccnc2)cc1 | > 5 µM | >10 µM | – |
| 950 nM | C#CCCN(Cc1ccc2nc(C)n(C)c(=O)c2c1)c1ccc(C(=O)NCc2cccnc2)cc1 | 2.9 µM | 6.3 µM | – |
| > 10000 nM | CN(Cc1ccccc1Cl)c1ccc(C(=O)NCc2cccnc2)cc1 | – | – | – |
| 1.4 nM | CC(C)=CCN(Cc1ccc2nc(C)n(C)c(=O)c2c1)c1ccc(C(=O)NCc2cccnc2)cc1 | 0.00023 µM | 0.0035 µM | – |
| 49 nM | C#CCN(Cc1ccc2nc(C)n(C)c(=O)c2c1)c1ccc(C(=O)NCc2ccc(F)cc2F)cc1 | > 5 µM | >10 µM | – |

| IC50 [3] | Compound | inhibitory concentration [1] | Activity [2] | other results |
| --- | --- | --- | --- | --- |
| – | CC(C)=CCN(Cc1cc2c(=O)n(C)nnc2cc1Cl)c1ccc(C(=O)NCc2cccnc2)cc1 | 0.0017 µM | 0.003 µM | – |
| 12 nM | Cn1cnc2cc(Cl)c(C(=O)Nc3ccc(C(=O)NCc4cccnc4)cc3)cc2c1=O | 0.048 µM | 0.73 µM | – |
| 7200 nM | Cc1nc2c(c(=O)[nH]1)CN(C(=O)c1ccc(C(=O)NCc3cccnc3)cc1)CC2 | > 5 µM | >10 µM | – |
| 4.2 nM | C#CCN(Cc1ccccc1Cl)c1ccc(C(=O)NCc2cccnc2)cc1 | 0.15 µM | 2.4 µM | EC50 [5]: > 10000 nM |
| > 10000 nM | CCCCN(Cc1ccccc1Cl)c1ccc(C(=O)NCc2cccnc2)cc1 | – | – | – |
| 12 nM | C#CCN(Cc1ccc2ncn(C)c(=O)c2c1)c1ccc(C(=O)NCc2cccnc2)cc1 | 0.025 µM | 0.3 µM | – |
| – | C#CCN(Cc1cc2c(=O)[nH]c(C)nc2cc1Br)c1ccc(C(=O)NCc2ccccn2)cc1 | – | – | inhibition [8]: 90%; IC50 [7]: 156 nM |
| 12 nM | C#CCCN(Cc1cc2c(=O)n(C)cnc2cc1Cl)c1ccc(C(=O)NCc2cccnc2)cc1 | 0.03 µM | 0.15 µM | – |
| 15 nM | CCCN(Cc1ccccc1Cl)c1ccc(C(=O)NCc2cccnc2)cc1 | 0.24 µM | 3.5 µM | – |
| 2800 nM | Cc1[nH]c2nc(N)[nH]c(=O)c2c1Sc1ccc(C(=O)NCc2cccnc2)cc1 | > 5 µM | – | – |
| 250 nM | C#CCN(Cc1ccc2nc(C)n(C)c(=O)c2c1)c1ccc(C(=O)NCc2cccc(F)c2)cc1 | > 5 µM | >10 µM | – |
| 1.3 nM | O=C(NCc1cccnc1)c1ccc(N(Cc2ccccc2Cl)CC2CC2)cc1 | 0.011 µM | 0.059 µM | – |
| 0.55 nM | C#CCN(Cc1cc2c(=O)n(C)c(C)nc2cc1Cl)c1ccc(C(=O)NCc2cccnc2)cc1 | 0.00045 µM | 0.0021 µM | – |
| 3.6 nM | C#CCN(Cc1ccc2nc(C)n(C)c(=O)c2c1)c1ccc(C(=O)NCc2cccnc2)cc1 | 0.0095 µM | 0.034 µM | – |
| 0.31 nM | C#CCN(Cc1cc2c(=O)n(C)c(CN3CCN(C)CC3)nc2cc1Cl)c1ccc(C(=O)NCc2cccnc2)cc1 | 5e-05 µM | 0.00046 µM | EC50 [4]: 0.49 nM |
| 25 nM | CC(C)=CCN(Cc1cc2c(=O)n(C)c(C)nc2cc1Cl)c1ccc(C(=O)NCc2nc3ccccc3[nH]2)cc1 | > 5 µM | 6.4 µM | – |
| – | O=C(CCCCCCCn1cc(-c2cccnc2)nn1)Nc1ccccc1-c1ccccc1 | – | – | IC50 [9]: 3 nM |
| 30 nM | C#CCN(Cc1ccc2nc(C)n(C)c(=O)c2c1)c1ccc(C(=O)NCc2ccc(F)c(F)c2)cc1 | > 5 µM | >10 µM | – |
| 600 nM | Nc1nc(N)c2c(CCc3ccc(C(=O)NCc4cccnc4)cc3)c[nH]c2n1 | > 5 µM | >10 µM | – |

Source: ChEMBL document CHEMBL1800028, “Analogues of 4-[(7-Bromo-2-methyl-4-oxo-3H-quinazolin-6-yl)methylprop-2-ynylamino]-N-(3-pyridylmethyl)benzamide (CB-30865) as potent inhibitors of nicotinamide phosphoribosyltransferase (Nampt)” (J Med Chem, 2010)
